# Reference: publication PMC10975593 (ACS Omega, 2024)
# Key:
# [1] = tested on: MDA-MB-468; assay: NCI 60-cell line screen; format: cell-based, human
# [2] = tested on: OVCAR-3; assay: NCI 60-cell line screen; format: cell-based, human
# [3] = tested on: SK-OV-3; assay: NCI 60-cell line screen; format: cell-based, human
# Outline: (§1)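 Test compounds were submitted to the National Cancer Institute and run under NCI's standard 60-cell-line protocols. Read-outs were taken from percent-growth versus log-concentration curves.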
# [4] = tested on: EKVX; assay: NCI 60-cell line screen; format: cell-based, human
# [5] = tested on: CAKI-1; assay: NCI 60-cell line screen; format: cell-based, human
# [6] = tested on: TK-10; assay: NCI 60-cell line screen; format: cell-based, human
# Outline: as §1
# [7] = tested on: LOX IMVI; assay: NCI 60-cell line screen; format: cell-based, human
# [8] = tested on: A549 cancer cell line; assay: MTT assay; format: cell-based; conditions: Homo sapiens, A549, 72 h
# Outline: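 A549 in DMEM and MCF-7 in RPMI, each with 10% heat-inactivated FBS, 1% penicillin/streptomycin and 2 mmol/L glutamine at 37 °C, 5% CO2. Seeded at 2000 (A549) or 10,000 (MCF-7) cells/well and attached 24 h. Then 72 h with test compound at varying concentrations. MTT (5 mg/mL stock) added for 4 h at 37 °C, formazan dissolved in DMSO, absorbance read at 450/540 nm. Triplicates in three separate experiments.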
# [9] = tested on: A498; assay: NCI 60-cell line screen; format: cell-based, human
# [10] = tested on: HL-60(TB); conditions: leukemia
# [11] = tested on: SW-620; assay: NCI 60-cell line screen; format: cell-based, human
# Outline: as §1
# [12] = tested on: HS 578T; assay: NCI 60-cell line screen; format: cell-based, human
# [13] = tested on: KM12; assay: NCI 60-cell line screen; format: cell-based, human
# [14] = tested on: MCF-7; assay: NCI 60-cell line screen; format: cell-based, human
# [15] = tested on: COLO 205; assay: NCI 60-cell line screen; format: cell-based, human
# [16] = tested on: HT29; assay: NCI 60-cell line screen; format: cell-based, human
# [17] = tested on: SK-MEL-28; assay: NCI 60-cell line screen; format: cell-based, human
# Outline: as §1
# [18] = tested on: MOLT-4; assay: NCI 60-cell line screen; format: cell-based, human
# [19] = tested on: HCC-2998; assay: NCI 60-cell line screen; format: cell-based, human
# [20] = tested on: SF-268; assay: NCI 60-cell line screen; format: cell-based, human
# Outline: as §1
# [21] = tested on: Staphylococcus aureus; assay: Disc diffusion antimicrobial test; format: cell-based; conditions: Staphylococcus aureus, 24 h, read-out: zone of inhibition (diameter of inhibition)
# Outline: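 Disc diffusion on nutrient agar, test compound at 100 μg/mL with DMSO as solvent. Plates incubated at 37 °C for 24 h after inoculation, then zone of inhibition measured and compared with standards. Controls were DMSO, amoxicillin, ciprofloxacin and tetracycline.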
# [22] = tested on: OVCAR-8; assay: NCI 60-cell line screen; format: cell-based, human
# Outline: as §1
# [23] = tested on: M14; assay: NCI 60-cell line screen; format: cell-based, human
# [24] = tested on: ACHN; assay: NCI 60-cell line screen; format: cell-based, human
# [25] = tested on: NCI-H226; assay: NCI 60-cell line screen; format: cell-based, human
compound,measurement,setting,value
"O=C(CN1CCN(CC(=O)Nc2nc3ccccc3s2)CC1)Nc1ccc([N+](=O)[O-])cc1 [OMS14, N-(benzo[d]thiazol-2-yl)-2-(4-(2-((4-nitrophenyl)amino)-2-oxoethyl)piperazin-1-yl)acetamide]",GI50,"[1]; Homo sapiens, MDA-MB-468",1.5 µM
same,IC50,"[1]; Homo sapiens, MDA-MB-468",3.2 µM
same,CC50,"[1]; Homo sapiens, MDA-MB-468, read-out: LC50",7.1 µM
same,TGI,"[1]; MDA-MB-468, breast cancer",3.2 µM
same,GI50,"[2]; Homo sapiens, OVCAR-3",2.3 µM
same,IC50,"[2]; Homo sapiens, OVCAR-3",4.3 µM
same,CC50,"[2]; Homo sapiens, OVCAR-3, read-out: LC50",> 100 µM
same,TGI,"[2]; OVCAR-3, ovarian cancer",6.6 µM
same,GI50,"[3]; Homo sapiens, SK-OV-3",2.2 µM
same,IC50,"[3]; Homo sapiens, SK-OV-3",6.6 µM
same,CC50,"[3]; Homo sapiens, SK-OV-3, read-out: LC50",> 100 µM
same,TGI,"[3]; SK-OV-3, ovarian cancer",8.1 µM
same,GI50,[4]; Homo sapiens,2 µM
same,IC50,[4]; Homo sapiens,3.8 µM
same,CC50,"[4]; Homo sapiens, read-out: LC50",27.5 µM
same,TGI,[4]; non-small cell lung cancer,4.9 µM
same,TGI,"[5]; CAKI-1, renal cancer",3.6 µM
same,GI50,"[5]; Homo sapiens, CAKI-1",0.9 µM
same,IC50,"[5]; Homo sapiens, CAKI-1",2 µM
same,CC50,"[5]; Homo sapiens, CAKI-1, read-out: LC50",16.2 µM
same,GI50,"[6]; Homo sapiens, TK-10",2.2 µM
same,IC50,"[6]; Homo sapiens, TK-10",6.2 µM
same,CC50,"[6]; Homo sapiens, TK-10, read-out: LC50",> 100 µM
same,TGI,"[6]; TK-10, renal cancer",7.1 µM
same,GI50,[7]; Homo sapiens,1.6 µM
same,IC50,[7]; Homo sapiens,2.8 µM
same,CC50,"[7]; Homo sapiens, read-out: LC50",6.2 µM
same,TGI,[7]; melanoma,3.2 µM
same,IC50,[8],26.1 µM
same,inhibition at 100 µM,[8]; read-out: experimental % of inhibition on A549 cancer cell line,90.6%
same,TGI,"[9]; A498, renal cancer",3.7 µM
same,GI50,"[9]; Homo sapiens, A498",1.7 µM
same,IC50,"[9]; Homo sapiens, A498",3.8 µM
same,CC50,"[9]; Homo sapiens, A498, read-out: LC50",7.9 µM
same,TGI,[10],7.6 µM
same,GI50,"[11]; Homo sapiens, SW-620",0.8 µM
same,IC50,"[11]; Homo sapiens, SW-620",1.1 µM
same,CC50,"[11]; Homo sapiens, SW-620, read-out: LC50",87.1 µM
same,TGI,"[11]; SW-620, colon cancer",5.9 µM
same,TGI,"[12]; HS 578T, breast cancer",8.5 µM
same,GI50,"[12]; Homo sapiens, Hs-578T",2.4 µM
same,IC50,"[12]; Homo sapiens, Hs-578T",8.9 µM
same,CC50,"[12]; Homo sapiens, Hs-578T, read-out: LC50",> 100 µM
same,GI50,"[13]; Homo sapiens, KM12",2.9 µM
same,IC50,"[13]; Homo sapiens, KM12",4.5 µM
same,CC50,"[13]; Homo sapiens, KM12, read-out: LC50",74.1 µM
same,TGI,"[13]; KM12, colon cancer",13.5 µM
same,GI50,"[14]; Homo sapiens, MCF7",2.8 µM
same,IC50,"[14]; Homo sapiens, MCF7",4.1 µM
same,CC50,"[14]; Homo sapiens, MCF7, read-out: LC50",61.7 µM
same,TGI,"[14]; MCF-7, breast cancer",7.8 µM
same,TGI,"[15]; COLO 205, colon cancer",2.2 µM
same,GI50,"[15]; Homo sapiens, COLO 205",1 µM
same,IC50,"[15]; Homo sapiens, COLO 205",1.7 µM
same,CC50,"[15]; Homo sapiens, COLO 205, read-out: LC50",5 µM
same,TGI,"[16]; HT29, colon cancer",3.6 µM
same,GI50,"[16]; Homo sapiens, HT-29",1.3 µM
same,IC50,"[16]; Homo sapiens, HT-29",2.1 µM
same,CC50,"[16]; Homo sapiens, HT-29, read-out: LC50",10.2 µM
same,GI50,"[17]; Homo sapiens, SK-MEL-28",2.1 µM
same,IC50,"[17]; Homo sapiens, SK-MEL-28",4 µM
same,CC50,"[17]; Homo sapiens, SK-MEL-28, read-out: LC50",23.4 µM
same,TGI,"[17]; SK-MEL-28, melanoma",6.2 µM
same,GI50,"[18]; Homo sapiens, MOLT-4",1.1 µM
same,IC50,"[18]; Homo sapiens, MOLT-4",2.5 µM
same,CC50,"[18]; Homo sapiens, MOLT-4, read-out: LC50",> 100 µM
same,TGI,"[18]; MOLT-4, leukemia",9.5 µM
same,TGI,"[19]; HCC-2998, colon cancer",3.9 µM
same,GI50,"[19]; Homo sapiens, HCC 2998",1.7 µM
same,IC50,"[19]; Homo sapiens, HCC 2998",3.1 µM
same,CC50,"[19]; Homo sapiens, HCC 2998, read-out: LC50",8.9 µM
same,GI50,"[20]; Homo sapiens, SF-268",2.2 µM
same,IC50,"[20]; Homo sapiens, SF-268",4.6 µM
same,CC50,"[20]; Homo sapiens, SF-268, read-out: LC50",43.7 µM
same,TGI,"[20]; SF-268, CNS cancer",7.1 µM
same,zone of inhibition at 100 µg/mL,[21],15 mm
same,GI50,"[22]; Homo sapiens, OVCAR-8",1.4 µM
same,IC50,"[22]; Homo sapiens, OVCAR-8",2.4 µM
same,CC50,"[22]; Homo sapiens, OVCAR-8, read-out: LC50",> 100 µM
same,TGI,"[22]; OVCAR-8, ovarian cancer",4.3 µM
same,GI50,"[23]; Homo sapiens, M14",1.7 µM
same,IC50,"[23]; Homo sapiens, M14",3 µM
same,CC50,"[23]; Homo sapiens, M14, read-out: LC50",8.3 µM
same,TGI,"[23]; M14, melanoma",3.8 µM
same,GI50,[24]; Homo sapiens,1.1 µM
same,IC50,[24]; Homo sapiens,2.1 µM
same,CC50,"[24]; Homo sapiens, read-out: LC50",22.9 µM
same,TGI,[24]; renal cancer,4.4 µM
same,GI50,"[25]; Homo sapiens, NCI-H226",1.4 µM
same,IC50,"[25]; Homo sapiens, NCI-H226",3.5 µM
same,CC50,"[25]; Homo sapiens, NCI-H226, read-out: LC50",> 100 µM
same,TGI,"[25]; NCI-H226, non-small cell lung cancer",4.2 µM
